“Also recorded” adds a separate entry of the source.

In test [1] the test system is ARPE-19 cells. Kind of test: Pyknotic nuclei counting. In kind it is cell-based, human. The following applies: 600 μM H2O2, 16 hours, Hoechst stain. A digest of the protocol: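 ARPE-19 cells were serum-starved, then treated with 600 μM H₂O₂ and test peptide together for 16 h. Cells were fixed in methanol (15 min, RT) and stained with 5 μM Hoechst in PBS (15 min, RT). Five random fields per well were imaged, and pyknotic nuclei were counted as a percentage of total cells.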

Test [2] has as its system PEDF. The following applies: peptides from Leu159-Met325 of PEDF-R; cited from earlier work.
For test [3], the system named is ARPE-19 cells. The test can be described thus: Cell viability. It is filed as cell-based, human. The procedure, abridged: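 ARPE-19 cells (passages 27–40; DMEM/F-12, 10% FBS, 37°C, 5% CO₂) were plated at 2 × 10⁴ cells/well and grown to confluence (72 h). After 8 h starvation in 0.5% serum, cells received increasing H₂O₂ plus TNF-α (10 ng/mL), with or without test peptide, for 16 h. Relative live-cell numbers came from intracellular ATP luminescence; each point is the mean of duplicate wells.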

Test [4] relates to LTB4 (5-LOX activity) in primary pig RPE cells. Kind of test: Leukotriene B4 ELISA, primary pig RPE medium. In kind it is cell-based. The following applies: 125 μM or 250 μM H2O2/TNF-α. A digest of the protocol: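 Primary pig RPE cultures received H₂O₂ with TNF-α and test peptide. Medium was collected per well, spun briefly at low speed, and 50 μL was assayed by competitive LTB₄ enzyme immunoassay. Concentration came from an LTB₄ standard curve and was normalized to cell number per well. Duplicate wells per condition, each well measured in triplicate; experiment run twice.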

The subject of test [5] is LTB4 (5-LOX activity) in ARPE-19 cells. The test can be described thus: Leukotriene B4 ELISA, ARPE-19 medium. It is filed as cell-based, human. Background: An ELISA detects its analyte on a solid surface through an enzyme-linked reagent.
Test [6] has as its system primary pig RPE cells. Kind of test: Cell viability. It is filed as cell-based. A digest of the protocol: (§1)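 Primary pig RPE cultures plated at 2 × 10⁴ cells/well (96-well) and grown to confluence (72 h), then exposed to H₂O₂ with TNF-α (10 ng/mL) and test peptide for the indicated time. Live cells were measured as intracellular ATP luminescence (CellTiter-Glo) and dead cells as dead-cell protease luminescence (CytoTox-Glo), with lysis reagent added for total-cell signal. Relative cell numbers are from duplicate wells.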

In test [7] the test system is human recombinant 5-LOX. Kind of test: Peptide-affinity chromatography, human recombinant 5-LOX. In kind it is binding. The following applies: 0.1 M sodium phosphate, 0.1% NP-40, Western blot. The procedure, abridged: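 Human recombinant 5-LOX (300 ng) was incubated with P1-peptide agarose (0.4 nmol) in 0.1 M sodium phosphate and 0.1% NP-40 containing 25–250 mM NaCl, with gentle rotation at 4°C (1.5 h per general method). Agarose without peptide at 50 mM NaCl served as control resin. After extensive washes, bound protein was eluted in SDS-PAGE sample buffer and detected by anti-5-LOX Western blot (1:10,000) with chemiluminescence on film.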
In general terms: A western blot detects proteins with antibodies after separation by electrophoresis.

Test [8] relates to primary pig RPE cells. The test can be described thus: Cell death. The following applies: for Cell death under oxidative stress: pig RPE. It is filed as cell-based. A digest of the protocol: as §1
In test [9] the test system is ARPE-19 cells. Kind of test: Cell death. In kind it is cell-based, human. A digest of the protocol: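 ARPE-19 cells (passages 27–40) grown in DMEM/F-12 with 10% FBS at 37°C, 5% CO₂, plated at 2 × 10⁴ cells/well (96-well) and cultured to confluency (72 h). Serum-starved 8 h in 0.5% serum, then exposed 16 h to H₂O₂ (600 μM for scrambled-control comparison) plus TNF-α (10 ng/mL) with test peptides. Dead-cell protease activity read by CytoTox-Glo; duplicate wells ± SD.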

In the case of “P1: L4-derived peptide containing residues Thr^210-Leu^249 of human PEDF-R (TSIQFNLRNLYRLSKALFPPEPLVLREMCKQGYRDGLRFL; UniProt Q96AD5 210-249, looked up, fragment)”, the Pyknotic nuclei level entry in test [1] is given as “resulted in a decrease of pyknotic nuclei level”. Further, in test [2], the PEDF-binding affinity entry is “retain the PEDF-binding affinity of PEDF-R”. The “Protective effect against H2O2” value in test [3] (600 μM H2O2 plus TNF-α (10 ng/mL), preliminary, data not shown) is on record as “had protective effects against 600 μM H2O2”. Further, the “Cell viability under oxidative stress” value in test [3] (H2O2/TNF-α, ATP live cell biomarker, duplicate wells) is “promoted cell viability; also recorded: increased the ARPE-19 cell viability”; in test [6] (125 μM H2O2) it was “increased pig RPE cell viability”. Further, the “LTB4 level under oxidative stress” value in [4] is “decreased LTB4 levels in primary pig RPE cells treated at 125 μM or 250 μM H2O2/TNF-α in a concentration-dependent fashion”; in [5] (600 μM H2O2/TNF-α, 20 nM P1) it was “decreased LTB4 to basal levels”; in test [5] (750 μM H2O2/TNF-α) it was “only partially diminished LTB4”. The “Cell numbers (viability) under oxidative stress” value in test [6] (250 μM H2O2) is reported as “did not increase the cell numbers”. In addition, the “Binding of 5-LOX to P1 at 250 mM NaCl” value in test [7] (250 mM NaCl) is given as “completely abolished”. The “Binding of 5-LOX to P1 with increasing ionic strength” value in [7] (25-250 mM NaCl) was “with increasing ionic strength the binding decreased”. Further, the “Cell death under oxidative stress” value in test [8] (125 μM H2O2) was “decreased death at 125 μM H2O2”; in test [8] (250 μM H2O2), “decreased cell death at 250 μM H2O2”. Besides, the “Protection from oxidative stress-induced cell death (summary)” value in test [8] (pig primary RPE, H2O2/TNF-α) was “protected ARPE-19 and pig primary RPE cells from oxidative stress–induced cell death in a specific and concentration-dependent fashion”; in test [9] (H2O2/TNF-α), “protected ARPE-19 and pig primary RPE cells from oxidative stress–induced cell death in a specific and concentration-dependent fashion”. Also, the “Number of dead cells under oxidative stress” value in test [9] (H2O2 (600 μM for SCR comparison), dead cell protease activity) is on record as “decreased cell death of RPE cells undergoing oxidative stress; also recorded: decreased the number of dead cells under oxidative stress in a concentration-dependent fashion”.

These data come from article PMC5033602 (Investigative Ophthalmology & Visual Science, 2016).
